Laboratory results published in ChEMBL document CHEMBL1126751, “Studies on quinazolines. 5. 2,3-dihydroimidazo[1,2-c]quinazoline derivatives: a novel class of potent and selective alpha 1-adrenoceptor antagonists and antihypertensive agents” (J Med Chem, 1993).
Calls of active or inactive are those of the source. The calls are words filed in the database; no cut-off is given here.

What was measured:
[1] = molecular target: T1, Adrenergic receptor alpha-2 (Rattus norvegicus, UniProt P22086+P19328+P22909); assay: Binding affinity against alpha-2 adrenergic receptor by measuring displacement of [3H]clonidine from rat brain cortex membranes (in vitro).; format: cell membranes, Membrane
T1 sequence (P22086 whole entry): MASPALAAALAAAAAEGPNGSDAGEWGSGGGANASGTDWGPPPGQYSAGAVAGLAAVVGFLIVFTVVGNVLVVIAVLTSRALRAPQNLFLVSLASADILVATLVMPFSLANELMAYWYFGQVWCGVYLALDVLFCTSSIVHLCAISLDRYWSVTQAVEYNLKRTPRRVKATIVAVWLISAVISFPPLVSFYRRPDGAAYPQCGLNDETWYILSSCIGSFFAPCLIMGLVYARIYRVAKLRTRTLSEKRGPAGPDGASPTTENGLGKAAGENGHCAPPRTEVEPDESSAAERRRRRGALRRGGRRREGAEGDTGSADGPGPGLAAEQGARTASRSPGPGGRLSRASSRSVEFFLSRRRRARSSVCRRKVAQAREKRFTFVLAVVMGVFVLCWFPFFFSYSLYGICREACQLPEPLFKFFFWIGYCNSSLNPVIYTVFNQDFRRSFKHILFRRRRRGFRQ
T1 sequence (P19328 whole entry): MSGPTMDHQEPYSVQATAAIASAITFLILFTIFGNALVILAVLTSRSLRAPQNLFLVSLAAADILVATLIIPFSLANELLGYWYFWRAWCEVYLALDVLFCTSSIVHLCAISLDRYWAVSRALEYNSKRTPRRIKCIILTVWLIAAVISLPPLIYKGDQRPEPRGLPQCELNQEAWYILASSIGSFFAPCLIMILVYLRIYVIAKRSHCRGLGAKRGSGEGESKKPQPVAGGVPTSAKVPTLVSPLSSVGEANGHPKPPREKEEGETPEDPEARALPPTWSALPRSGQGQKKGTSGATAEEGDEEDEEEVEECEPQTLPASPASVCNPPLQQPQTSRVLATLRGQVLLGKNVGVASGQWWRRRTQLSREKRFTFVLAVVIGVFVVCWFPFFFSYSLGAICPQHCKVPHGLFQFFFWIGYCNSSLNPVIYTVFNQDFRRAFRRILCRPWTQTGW
T1 sequence (P22909 whole entry): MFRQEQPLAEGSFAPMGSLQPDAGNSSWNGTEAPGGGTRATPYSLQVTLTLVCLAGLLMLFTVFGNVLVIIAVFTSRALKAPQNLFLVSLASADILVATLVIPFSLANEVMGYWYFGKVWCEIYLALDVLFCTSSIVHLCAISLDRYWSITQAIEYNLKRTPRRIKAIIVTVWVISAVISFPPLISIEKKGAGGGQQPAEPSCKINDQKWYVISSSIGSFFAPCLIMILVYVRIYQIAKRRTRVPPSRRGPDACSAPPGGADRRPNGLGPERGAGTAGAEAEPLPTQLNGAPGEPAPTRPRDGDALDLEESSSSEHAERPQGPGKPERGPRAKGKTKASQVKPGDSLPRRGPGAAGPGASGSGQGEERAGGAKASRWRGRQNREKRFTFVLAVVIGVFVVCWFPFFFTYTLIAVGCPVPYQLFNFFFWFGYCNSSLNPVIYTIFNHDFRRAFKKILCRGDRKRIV

[2] = molecular target: T2, Adrenergic receptor alpha-1 (Rattus norvegicus, UniProt P15823+P23944+P43140); assay: Binding affinity against alpha-1 adrenergic receptor by measuring displacement of [3H]prazosin from rat brain cortex membranes (in vitro).; format: cell membranes, Membrane
T2 sequence (P15823 whole entry): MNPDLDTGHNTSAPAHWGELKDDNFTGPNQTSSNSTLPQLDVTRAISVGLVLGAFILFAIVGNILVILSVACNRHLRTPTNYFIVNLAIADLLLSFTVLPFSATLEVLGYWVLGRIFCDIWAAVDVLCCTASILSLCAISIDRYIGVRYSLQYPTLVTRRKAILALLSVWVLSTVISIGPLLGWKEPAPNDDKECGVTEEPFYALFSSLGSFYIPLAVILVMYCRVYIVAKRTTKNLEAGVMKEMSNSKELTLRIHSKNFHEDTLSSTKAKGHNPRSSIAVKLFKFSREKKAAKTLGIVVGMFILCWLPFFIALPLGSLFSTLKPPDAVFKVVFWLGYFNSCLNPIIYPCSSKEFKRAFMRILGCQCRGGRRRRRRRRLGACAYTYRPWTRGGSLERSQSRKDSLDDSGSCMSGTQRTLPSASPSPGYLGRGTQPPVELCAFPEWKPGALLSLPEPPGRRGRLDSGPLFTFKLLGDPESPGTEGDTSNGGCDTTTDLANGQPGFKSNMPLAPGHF
T2 sequence (P23944 whole entry): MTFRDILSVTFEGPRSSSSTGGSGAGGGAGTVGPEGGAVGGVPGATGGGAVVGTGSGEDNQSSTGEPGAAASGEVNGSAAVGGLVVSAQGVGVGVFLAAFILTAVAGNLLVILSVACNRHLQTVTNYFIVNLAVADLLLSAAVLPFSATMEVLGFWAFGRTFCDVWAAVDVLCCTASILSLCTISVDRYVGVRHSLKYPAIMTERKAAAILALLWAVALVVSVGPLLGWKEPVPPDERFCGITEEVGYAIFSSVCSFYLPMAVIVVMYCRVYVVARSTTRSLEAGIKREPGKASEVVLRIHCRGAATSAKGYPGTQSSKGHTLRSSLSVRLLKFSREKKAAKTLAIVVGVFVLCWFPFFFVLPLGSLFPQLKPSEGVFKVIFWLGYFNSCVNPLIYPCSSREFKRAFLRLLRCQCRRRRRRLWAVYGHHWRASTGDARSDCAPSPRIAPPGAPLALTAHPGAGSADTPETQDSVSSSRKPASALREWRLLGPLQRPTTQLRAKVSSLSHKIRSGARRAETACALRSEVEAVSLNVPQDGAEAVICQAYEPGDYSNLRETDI
T2 sequence (P43140 whole entry): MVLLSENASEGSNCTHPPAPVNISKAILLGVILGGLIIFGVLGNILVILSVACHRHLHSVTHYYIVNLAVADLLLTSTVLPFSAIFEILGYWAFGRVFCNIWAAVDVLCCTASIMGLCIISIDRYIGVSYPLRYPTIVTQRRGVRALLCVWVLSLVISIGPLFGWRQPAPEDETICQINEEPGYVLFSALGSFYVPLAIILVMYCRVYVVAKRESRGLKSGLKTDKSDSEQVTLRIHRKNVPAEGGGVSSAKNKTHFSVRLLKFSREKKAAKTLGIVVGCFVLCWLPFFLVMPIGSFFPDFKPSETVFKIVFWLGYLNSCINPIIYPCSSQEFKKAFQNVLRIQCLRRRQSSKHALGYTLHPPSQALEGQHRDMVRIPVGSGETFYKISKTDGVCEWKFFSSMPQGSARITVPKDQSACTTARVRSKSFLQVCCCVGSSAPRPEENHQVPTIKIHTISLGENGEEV

[3] = test system: Rattus norvegicus; assay: Blood pressure lowering activity in spontaneously hypertensive rats (SHR) after 6 hours of administration (iv) of dose of 4.0 mg/kg […]; format: functional
[4] = test system: Rattus norvegicus; assay: Blood pressure lowering activity in spontaneously hypertensive rats (SHR) after 1 hour of administration (iv) of dose of 4.0 mg/kg […]; format: functional
[5] = test system: Rattus norvegicus; assay: Inhibitory concentration against 5-HT in conscious spontaneously […] rats (SHR); format: functional, organism-based
[6] = test system: Rattus norvegicus; assay: Inhibitory concentration against phenylephrine in conscious spontaneously […] rats (SHR); format: functional, organism-based
[7] = test system: Rattus norvegicus; assay: Blood pressure lowering activity in spontaneously hypertensive rats (SHR) after 1 hour of administration (iv) of dose of 4.0 mg/kg; Did not last more than 1/2 hr […]; format: functional, organism-based; design: dose 4 mg/kg
[8] = test system: Rattus norvegicus; assay: Blood pressure lowering activity in spontaneously hypertensive rats (SHR) after 6 hour of administration (iv) of dose of 4.0 mg/kg; Did not last more than 1/2 hr […]; format: functional, organism-based; design: dose 4 mg/kg
[9] = test system: Rattus norvegicus; assay: Blood pressure lowering activity in spontaneously hypertensive rats (SHR) after 6 hours of administration (iv) of dose of 0.5 mg/kg; format: functional
[10] = test system: Rattus norvegicus; assay: Blood pressure lowering activity in spontaneously hypertensive rats (SHR) after 6 hours of administration (iv) of dose of 1.0 mg/kg; format: functional
[11] = test system: Rattus norvegicus; assay: Blood pressure lowering activity in spontaneously hypertensive rats (SHR) after 1 hour of administration (iv) of dose of 0.5 mg/kg; format: functional
[12] = test system: Rattus norvegicus; assay: Blood pressure lowering activity in spontaneously hypertensive rats (SHR) after 1 hour of administration (iv) of dose of 1.0 mg/kg; format: functional
[13] = test system: Rattus norvegicus; assay: Blood pressure lowering activity in spontaneously hypertensive rats (SHR) after 6 hours of administration (iv) of dose of 0.5 mg/kg […]; format: functional
[14] = test system: Rattus norvegicus; assay: Blood pressure lowering activity in spontaneously hypertensive rats (SHR) after 6 hours of administration (iv) of dose of 2.0 mg/kg […]; format: functional
[15] = test system: Rattus norvegicus; assay: Blood pressure lowering activity in spontaneously hypertensive rats (SHR) after 1 hour of administration (iv) of dose of 0.5 mg/kg […]; format: functional
[16] = test system: Rattus norvegicus; assay: Blood pressure lowering activity in spontaneously hypertensive rats (SHR) after 1 hour of administration (iv) of dose of 2.0 mg/kg […]; format: functional
[17] = molecular target: T2, Adrenergic receptor alpha-1; assay: Alpha-1-antagonistic activity against phenylephrine in rat aorta; format: functional, tissue-based
[18] = test system: Rattus norvegicus; assay: Blood pressure lowering activity in spontaneously hypertensive rats (SHR) after 6 hours of administration (iv) of dose of 0.25 mg/kg; format: functional
Procedure, shortened: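 Anesthetized spontaneously hypertensive rats of either sex, 250–300 g (pentobarbital sodium 40–50 mg/kg ip). Compound given iv via cannulated femoral vein. Arterial pressure recorded via right femoral artery cannula with pressure transducer, body temperature held at 37.5 °C. Value is maximum change in mean blood pressure (mmHg) at the time point. Groups of four to six animals.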

[19] = test system: Rattus norvegicus; assay: Blood pressure lowering activity in spontaneously hypertensive rats (SHR) after 6 hours of administration (iv) of dose of 0.5 mg/kg; Did not last more than 1/2 hr […]; format: functional, organism-based; design: dose 0.5 mg/kg
[20] = test system: Rattus norvegicus; assay: Blood pressure lowering activity in spontaneously hypertensive rats (SHR) after 1 hour of administration (iv) of dose of 0.5 mg/kg; Did not last more than 1/2 hr […]; format: functional, organism-based; design: dose 0.5 mg/kg
[21] = test system: Rattus norvegicus; assay: Blood pressure lowering in spontaneously hypertensive rats (SHR) after 1 hour of administration (iv) of dose of 4.0 mg/kg […]; format: functional

COc1cc2c(cc1OC)C1=NC(CN3CCN(c4ccccc4)CC3)CN1C(=O)N2 (stereo not given)
Ki [1]: 1694 nM | Ki [2]: 30 nM | MBP [3]: -12.6 mmHg | MBP [4]: -38.2 mmHg

O=C(c1ccc(F)cc1)C1CCN(CCn2c(=O)[nH]c3ccccc3c2=O)CC1 [KETANSERIN]
IC50 [5]: 27.8 nM | IC50 [6]: 5.73 nM

COc1cccc(N2CCN(CC3CN4C(=O)Nc5ccccc5C4=N3)CC2)c1 (stereo not given)
MBP [3]: -8.5 mmHg | MBP [4]: -20.3 mmHg

O=C1Nc2ccccc2C2=NC(CN3CCN(Cc4ccc5c(c4)OCO5)CC3)CN12 (stereo not given)
Ki [2]: > 100 nM | MBP [7]: inactive | MBP [8]: inactive

SC1=Nc2ccccc2C2=NC(CN3CCN(c4ccccc4)CC3)CN12 (stereo not given)
Ki [2]: 158 nM | MBP [3]: -22.5 mmHg | MBP [4]: -33.9 mmHg

O=C1Nc2ccccc2C2=NC(CN3CCN(c4ccccc4Cl)CC3)CN12 (stereo not given)
Ki [1]: 3166 nM | Ki [2]: 1.1 nM | MBP [9]: -5.7 mmHg | MBP [10]: -12.6 mmHg | MBP [11]: -25.5 mmHg | MBP [12]: -40.7 mmHg

CN1C(=O)N2C(=NCC2CN2CCN(c3ccccc3Cl)CC2)c2ccccc21 (stereo not given)
Ki [1]: 810 nM | Ki [2]: 0.068 nM | MBP [13]: -5.9 mmHg | MBP [14]: -14 mmHg | MBP [15]: -8.3 mmHg | MBP [16]: -24 mmHg

COc1ccccc1N1CCN(CC2CN3C(=O)Nc4ccccc4C3=N2)CC1 (stereo not given)
Ki [1]: 3450 nM | Ki [2]: 1.3 nM | MBP [9]: -18.8 mmHg | MBP [11]: -20 mmHg

O=C(c1ccc(F)cc1)C1CCN(CC2CN3C(=O)Nc4ccccc4C3=N2)CC1 (stereo not given)
MBP [3]: -13.8 mmHg | MBP [4]: -30 mmHg

O=C1Nc2ccccc2C2=NC(CN3CCN(c4ccccc4)CC3)CN12 (stereo not given)
pA2 [17]: 9.82 | Ki [1]: 3860 nM | Ki [2]: 2.01 nM | IC50 [5]: 0.36 nM | IC50 [6]: 0.44 nM | MBP [18]: -8.75 mmHg | MBP [9]: -32.5 mmHg | MBP [10]: -44.5 mmHg | MBP [11]: -49.3 mmHg | MBP [12]: -57.5 mmHg

CN1C(=O)N2CC(CN3CCN(c4ccccc4)CC3)N=C2c2ccccc21 (stereo not given)
Ki [1]: 3334 nM | Ki [2]: 10.5 nM | MBP [19]: inactive | MBP [20]: inactive

COC1=Nc2ccccc2C2=NCC(CN3CCN(c4ccccc4Cl)CC3)N12 (stereo not given)
Ki [1]: 116 nM | Ki [2]: 0.11 nM | MBP [19]: inactive | MBP [15]: -28.3 mmHg

O=C1Nc2ccccc2C2=NC(CN3CCN(Cc4ccccc4)CC3)CN12 (stereo not given)
Ki [1]: > 10000 nM | Ki [2]: 850 nM | MBP [21]: -43.7 mmHg

COc1ccccc1N1CCN(CC2CN=C3c4ccccc4NC(=O)N32)CC1 (stereo not given)
Ki [1]: 593 nM | Ki [2]: 0.21 nM | MBP [19]: inactive | MBP [20]: inactive

COc1ccc(N2CCN(CC3CN4C(=O)Nc5ccccc5C4=N3)CC2)cc1 (stereo not given)
Ki [2]: > 100 nM | MBP [7]: inactive | MBP [8]: inactive
